# A selection: hits, their analogues and other compounds. The true share with any hit is near 1.1%.
# PMI act hi M6P = increases human PMI activity with near-saturating mannose 6-phosphate | P34949 | coupled PMI enzyme assay, resazurin fluorescence, 20 min; stronger effect = higher value; 1 = untreated enzyme, 0 = substrate-free blank | activation factor at 20 µM | 190,000 compounds, 0.34% hits;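 active = activation factor of 2 or more at 20 µM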
# Target sequence (P34949 whole entry, looked up): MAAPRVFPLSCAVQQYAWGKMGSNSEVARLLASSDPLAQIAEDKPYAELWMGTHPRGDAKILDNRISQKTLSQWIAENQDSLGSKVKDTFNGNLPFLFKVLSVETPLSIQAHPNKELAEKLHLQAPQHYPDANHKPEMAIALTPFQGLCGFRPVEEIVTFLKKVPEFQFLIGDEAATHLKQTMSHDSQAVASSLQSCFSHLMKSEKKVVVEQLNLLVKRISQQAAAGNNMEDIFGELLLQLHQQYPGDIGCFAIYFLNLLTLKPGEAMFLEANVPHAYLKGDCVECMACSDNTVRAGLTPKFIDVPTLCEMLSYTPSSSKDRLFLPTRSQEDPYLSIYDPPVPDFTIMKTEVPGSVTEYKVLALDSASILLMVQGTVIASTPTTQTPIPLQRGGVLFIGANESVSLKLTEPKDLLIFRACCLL
#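 Material: human phosphomannose isomerase with PGI, G6PDH, diaphorase coupling enzymes. Quantity: 15 ng/mL PMI. Medium: HEPES pH 7.4 buffer with MgCl2 and Tween-20. Reagent: Near-saturating mannose-6-phosphate, 1.0 mM. Compound: 20 µM single dose. Times: enzyme reaction with compound 20 min at room temperature. Detection: resorufin fluorescence at Ex 544/Em 590 nm.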
# Diaph inh CS = counter-screen for diaphorase-based assays: diaphorase inhibitors and chemical oxidizers. 190,000 compounds, 0.69% hits. inhibition, % at 20 µM. diaphorase resazurin-to-resorufin fluorescence, NADH, 16 min; bacterial (C. kluyveri) enzyme, not human. AID 1217;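 active = primary screen inhibition at 20 µM above a set limit, cut at about 50% in these data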;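 note: plate controls were DMSO with full reaction for no effect and wells lacking NADH for full effect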
#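 Detection: fluorescence of resorufin formed from resazurin, Ex 544/Em 590 nm; test system: Clostridium kluyveri diaphorase enzyme; amount: 0.14 U/mL diaphorase, enzyme working solution; times: 16-min room-temperature incubation before reading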
# G6PDH counter = inhibits Leuconostoc G6PDH, flagging false hits in G6PDH-based assays; Purified L. mesenteroides G6PDH, diaphorase/resazurin coupled fluorescence, 45 min; inhibition, % at 5 µM; 200,000 compounds, 0.12% hits; AID 1020; in the data active = inhibition above about 50%
# Diaph act CS = diaphorase activation or chemical reduction counter-screen; Diaphorase/resazurin coupled assay, resorufin fluorescence, 16 min; stronger effect = higher value; 1 = vehicle wells, 0 = NADH-free wells; activation factor at 20 µM; 190,000 compounds, 0.005% hits;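 active = diaphorase activity raised at least twofold by the compound at 20 µM; inactive = activation factor below 2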
#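 Assay system: bacterial diaphorase enzyme (C. kluyveri) / Input: enzyme 0.07 U/mL final / Medium: 50 mM HEPES pH 7.4 with 4.542 mM MgCl2, 0.005% Tween 20 / Doses: single compound dose of 20 µM, 1% DMSO final / Incubation: 16 min enzyme reaction, ambient temperature / Signal: fluorescence, excitation 544 nm and emission 590 nm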
# PMI activator = activators of human phosphomannose isomerase. P34949. purified human PMI, coupled resazurin fluorescence, 20 min; stronger effect = higher value; 1 = vehicle control, 0 substrate-free wells. activation factor at 20 µM. 190,000 compounds, 0.005% hits. AID 1214;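 active = activation factor of 2 or more at 20 µM, relative to plate controls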
# The depositor's hits bear a star.
SMILES,PMI act hi M6P,Diaph inh CS,G6PDH counter,Diaph act CS,PMI activator
Cc1cc(-c2ccccc2)c(C#N)c(=S)[nH]1,1,19,7,0.8,1
COc1ccc2c(=O)c3c(=O)n(Cc4ccco4)c(-c4ccco4)nc3oc2c1,0.9,52*,3,0.5,0.9
COc1ccc(OCC(=O)N/N=C/C=C/c2ccccc2)cc1,0.9,11,-24,0.9,0.9
CSc1nc(Cc2ccccc2)cc(=O)[nH]1,1,0,14,1,1.1
Oc1ccc(/C=N/NC(=S)NCCN2CCOCC2)c(O)c1,1.2,22,19,0.8,1.1
O=C1NC2(CCC3(CC2)OCCO3)NN1c1ccccc1,2.3*,17,1,0.8,1.6
Cc1ccc(S(=O)(=O)N/N=C\c2cc([N+](=O)[O-])ccc2Cl)cc1,2*,4,-8,1,1.5
CCCn1c(N)c(C(=O)CN2CCc3ccccc3C2)c(=O)n(C)c1=O,1.1,-16,7,1.2,1.3
C=C(C)CN(CC)c1nc(N)c2c(N)nc3c(c2c1C#N)CC(=O)N3C12CC3CC(CC(C3)C1)C2,1,20,4,0.8,1
COCCOC(=O)C1=C(C)NC2=C(C(=O)CCC2)C1c1cc2c(cc1Br)OCO2 (stereo unspecified),1,9,11,0.9,1
CCOC(=O)C1=C(C)NC2(O)c3ccccc3C(=O)C12O (stereo unspecified),0.8,9,6,0.9,0.9
CC(=O)C(C(C)=O)c1c(Cl)c(O)c(O)c2c(C(=O)c3ccccc3)coc12,0.4,67*,7,0.3,0.4
O=C(NC1C(=O)NNC1c1ccccc1)c1ccccc1 (stereo unspecified),0.8,16,3,0.8,0.8
Clc1cccc2c1CCN(Cc1nc(-c3cnccn3)no1)C2,1.1,1,-1,1,1.1
O=C(COC(=O)CCSc1ccc(Cl)cc1)NCCc1ccccc1,0.9,55*,-6,0.4,0.9
CCOc1cc2c(C#N)c(N3CCCCC3)nc(N)c2c(N)n1,0.4,58*,47,0.4,0.4
O=C(Nc1ccccc1)C1=C[C@@H](c2ccc(Br)cc2)C[C@@H](OCCCCO)O1,0.9,63*,6,0.4,0.9
COc1ccc2oc(=O)c(/C(C)=N/Nc3nc(-c4cc(C)ccc4C)cs3)cc2c1,2.3*,14,5,0.9,1.6
O=C1c2cccc([N+](=O)[O-])c2C(=O)N1CCO,1,19,3,0.8,1
CC(=O)Oc1ccc2c(C)cc(=O)oc2c1,1,9,1,0.9,1
Cc1cc(C(=O)N=Nc2c(O)n(C(C)C)c3ccccc23)n[nH]1,0.7,54*,4,0.5,0.8
CC(=O)Sc1nc(-c2ccccc2)[nH]c1S(=O)(=O)c1ccc(C)cc1,2.2*,36,15,0.6,1.4
c1ccc(N2CCN(c3nc4ccccc4[nH]3)CC2)nc1,1.1,67*,5,0.3,1.1
Cc1ccc(C(=O)O)cc1-c1ccc(/C=C2/NC(=O)N(c3ccccc3)C2=O)o1,1.5,40,9,0.6,1.2
CC1CCN(CCCn2c(=S)[nH]c3c(sc4ccc([N+](=O)[O-])cc43)c2=O)CC1,1.1,35,0,0.7,1.1
SMILES,PMI act hi M6P,Diaph inh CS,G6PDH counter,Diaph act CS,PMI activator
COc1ccc(N/C=C2\CCc3ccccc3C2=O)cc1,0.1,90*,62*,0.1,0
CCC(C)(C)n1nnnc1C(c1cc2cc(C)ccc2[nH]c1=O)N1CCCc2ccccc21 (stereo unspecified),0.8,70*,6,0.3,0.6
Cc1cc(S(=O)(=O)N2CCN=C2c2ccccc2)c(Cl)cc1Cl,1,2,1,1,1
Cc1ccc2cc(C(c3nnnn3CC3CCCO3)N3CCc4ccccc4C3)c(=O)[nH]c2c1 (stereo unspecified),1.4,54*,-2,0.5,1
Cc1cc(C(=O)N/N=C/c2ccc(O)c([N+](=O)[O-])c2)n[nH]1,1,5,-8,1,1.1
CCn1ncc(NC(=S)NCCc2ccc(OC)c(OC)c2)c1C(N)=O,1,13,-2,0.9,1
c1ccc(-c2nnc(CSc3ccc4c(c3)OCCO4)o2)cc1,1,59*,4,0.4,0.9
Cc1c(O)cc2c(c1O)C(=O)CC(c1ccc(O)cc1)O2 (stereo unspecified),1.1,24,12,0.8,1
CCOC(=O)c1ccc(NC(=O)c2ccc(C)c(S(=O)(=O)N3CCOCC3)c2)cc1,1,30,-1,0.7,0.9
Cc1cc(-c2n[nH]c(=S)n2/N=C/C(Cl)=C/c2ccccc2)n[nH]1,0.8,51*,13,0.5,0.7
Cc1nn(C)c(C)c1S(=O)(=O)N1CCC(CO)(CC2CCCCO2)CC1 (stereo unspecified),1,9,7,0.9,1
CCn1c(O)c(N=NC2=NC(=O)CS2)c2ccccc21,1.1,65*,2,0.3,1
Cc1ccccc1NC(=O)CN1C(=O)S/C(=C\c2ccc(-c3cc(C(=O)O)ccc3C)o2)C1=O,1.3,67*,10,0.3,1.4
COc1cc(/C=C2\SC(=O)NC2=O)ccc1Oc1ccc([N+](=O)[O-])cc1[N+](=O)[O-],0.9,59*,-8,0.4,0.9
CCN(CC)C(=O)CSc1nc2c(sc(=S)n2-c2ccccc2)c(=O)[nH]1,1.2,69*,2,0.3,1.1
S=c1[nH]c(-c2ccccc2)cn1/N=C/c1ccc(Br)cc1,1.1,23,-6,0.8,1
CCO[C@@H]1OC(C(=O)N2CCN(C)CC2)=C[C@H](c2ccc(C(F)(F)F)cc2)[C@H]1CCCO,1,8,6,0.9,1
COc1cccc(/C=N/NC(=O)CNC(=O)c2ccc(S(=O)(=O)N3CCCC3)cc2)c1OC,1,15,12,0.8,0.9
COc1ccccc1NC(=O)CSc1ccc(-c2cccs2)nn1,0.9,57*,2,0.4,0.8
CC(=O)Oc1ccc2c(=O)c(Oc3ccccc3)c(C)oc2c1OC(C)=O,0.7,65*,22,0.3,0.3
O=S(NCc1ccccc1)C12CC3CC(CC(C3)C1)C2 (stereo unspecified),0.9,4,1,1,0.9
Cc1ccc(Nc2c([N+](=O)[O-])ccc3c2=NC2(CCCCC2)N=3)cc1,0.5,51*,10,0.5,0.7
COc1ccc2c(c1)-c1nc(/N=C/c3ccc(O)cc3)sc1CC2,0.2,56*,26,0.4,0.2
O=C(O)c1ccccc1-c1ccc(/C=c2\sc3nc4cc(Br)cnc4n3c2=O)o1,1.1,56*,16,0.4,1.1
CCCCN1CN(S(=O)(=O)c2cccs2)c2nc3ccccc3nc21,2.2*,5,-13,1,1.6
COCC(=O)Nc1nnc(-c2ccc(C(C)(C)C)cc2)s1,1,0,11,1,0.9
CCOC(=O)C(=NC1CCCCC1)NNc1cccc(C(F)(F)F)c1,0.9,27,-8,0.7,0.8

# High-throughput results (PubChem BioAssay)
